Here are results for 21 compounds from ChEMBL document CHEMBL3227978, “Azetidine derivatives of tricyclic antidepressant agents” (J Med Chem, 1979).

Each structure is given as a SMILES string. Where only a bound is given, the exact number is not on record here.

In series [1] the test system is Mus musculus. The series is described as follows: Antidepressant activity in po dosed ICEM:CET (SPF Caw) mouse assessed as antagonism of reserpine-induced blepharospasm administered via gavage 30 mins before reserpine challenge measured 1 hr after reserpine treatment. It counts as functional. Conditions: Mus musculus, ICEM:CET(SPF Caw), po; read-out: ED50. The method, boiled down:
(§1)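 Groups of ten male mice (18-22 g), fasted 9 h with water until 2 h pre-test. Oral gavage in 0.5% Methocel at doses below the 25 mg/kg screen, 30 min before reserpine 2.5 mg/kg ip. Blepharospasm scored blind at 1 h, rectal temperature at 4 h. ED50 estimated by eye-fit linear plots on semilogarithmic paper.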

In series [2] the test system is Mus musculus. Nature of the series: Anticonvulsant activity in po dosed ICEM:CET (SPF Caw) mouse assessed as antagonism of pentylenetetrazole-induced flexor-extensor tonic convulsions administered via gavage 30 mins before pentylenetetrazole challenge. In kind it is functional. In outline:
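Male mice, 18-22 g, dosed orally by gavage in 0.5% Methocel (0.1 mL/10 g), starting at a 50 mg/kg screening dose, then graded doses. Pentylenetetrazole 130 mg/kg ip given 30 min later. Ten mice per dose and for controls. Dose preventing flexor-extensor tonic convulsions in 50% of animals read from dose-response curves (ED50).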

The nature of series [3]: Orientative acute toxicity in po dosed ICEM:CET (SPF Caw) mouse administered via gavage measured for 60 mins after drug dosing by Irwin's test. Conditions: ICEM:CET (SPF Caw), in vivo. In kind it is organism-based. The method, boiled down:
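Male ICEM:CET (SPF Caw) mice, 18-22 g. Oral gavage, suspended or dissolved in 0.5% Methocel at 0.1 mL/10 g body weight. Doses of at least 25, 50, 100, 200, 400 and 800 mg/kg, four animals per dose. Animals were observed closely for 60 min after dosing during Irwin's symptomatologic test, and an approximate LD50 was estimated.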

For series [4], the system named is Mus musculus. Nature of the series: Antidepressant activity in po dosed ICEM:CET (SPF Caw) mouse assessed as antagonism of reserpine-induced hypothermia administered via gavage 30 mins before reserpine challenge measured 4 hrs after reserpine treatment. In kind it is functional. The method, boiled down: as §1
Where [5] appears, read: Mus musculus, ICEM:CET(SPF Caw), po, read-out: ED50.

A word on the ED50: it is the dose that gives a 50% effect, or the effect in half of the subjects. What is called LD50 is the dose expected to kill half of the subjects tested. Low readings indicate greater toxicity, high ones lower toxicity. On to `CNC1(c2ccccc2)CN(C2c3ccccc3CCc3ccccc32)C1`, for which the ED50 in the series with Mus musculus [1] was over 25 mg/kg; in the series on Mus musculus [2] (setting [5]), over 50 mg/kg; in the series with Mus musculus [4] (setting [5]) it was over 25 mg/kg. In series [3], the LD50 at 1 h was over 400 mg/kg.
On to `C#CC(C)(C)NC1CN(C2c3ccccc3CCc3ccccc32)C1`, for which the figures for the ED50 in the series on Mus musculus [1], in the series on Mus musculus [2] (setting [5]) and with Mus musculus [4] (setting [5]) were 9 mg/kg, 19.6 mg/kg and over 25 mg/kg, respectively. In series [3], the LD50 at 1 h is over 800 mg/kg.
Consider `CCNC1CN(C2c3ccccc3COc3ccccc32)C1` (centres undefined), for which the ED50 in the series with Mus musculus [1] came out at 4.8 mg/kg; in the series on Mus musculus [2] (setting [5]), 25.3 mg/kg; with Mus musculus [4] (setting [5]) it was 22.2 mg/kg. Moreover, the LD50 at 1 h in series [3] turned out to be 200 mg/kg.
Consider `CNC1CN(C2c3ccccc3CSc3ccc(Cl)cc32)C1` (centres undefined), for which the results for the ED50 in the series with Mus musculus [1], in the series on Mus musculus [2] (setting [5]) and with Mus musculus [4] (setting [5]) were over 25 mg/kg, over 50 mg/kg and over 25 mg/kg, respectively. The compound further had an LD50 at 1 h in series [3] of 400 mg/kg.
Turning to `CC(C)NC1CN(C2c3ccccc3CCc3ccccc32)C1`, the ED50 with Mus musculus [1] was 6.5 mg/kg; with Mus musculus [2] (setting [5]), 23.3 mg/kg; in the series on Mus musculus [4] (setting [5]), 8.5 mg/kg. In series [3], this compound gave an LD50 at 1 h of 200 mg/kg.
For `CNC1(C)CN(C2c3ccccc3CCc3ccccc32)C1` the same measures were over 25 mg/kg, 44.6 mg/kg, over 25 mg/kg and 200 mg/kg.
For `CNC1CCN(C2c3ccccc3CCc3ccccc32)C1` (centres undefined) the same measures were over 25 mg/kg, 45 mg/kg, over 25 mg/kg and 200 mg/kg.
For the compound `CC(=O)N(C)C1CN(C2c3ccccc3CCc3ccccc32)C1`, the results for the ED50 in the series on Mus musculus [1], in the series on Mus musculus [2] (setting [5]) and in the series on Mus musculus [4] (setting [5]) were over 25 mg/kg, 28 mg/kg and over 25 mg/kg, respectively. This compound also registered an LD50 at 1 h in series [3] of 400 mg/kg.
Consider `NCC1CN(C2c3ccccc3CCc3ccccc32)C1`, for which the ED50 is over 25 mg/kg in the series with Mus musculus [1], over 50 mg/kg in the series on Mus musculus [2] (setting [5]) and over 25 mg/kg in the series with Mus musculus [4] (setting [5]). In series [3], this compound returned an LD50 at 1 h of 400 mg/kg.
As for `CN(C)C1CN(C2c3ccccc3COc3ccc(Cl)cc32)C1` (centres undefined), the ED50 was over 25 mg/kg in the series with Mus musculus [1], over 50 mg/kg in the series with Mus musculus [2] (setting [5]) and over 25 mg/kg in the series with Mus musculus [4] (setting [5]). Further, the LD50 at 1 h in series [3] was determined as 100 mg/kg.
For the compound `CNCC1CN(C2c3ccccc3CCc3ccccc32)C1`, the results for the ED50 with Mus musculus [1], in the series with Mus musculus [2] (setting [5]) and in the series on Mus musculus [4] (setting [5]) were over 25 mg/kg, over 50 mg/kg and over 25 mg/kg, respectively. The compound also showed an LD50 at 1 h in series [3] of 200 mg/kg.
Regarding `CNCCN(C)C1c2ccccc2CCc2ccccc21`, the ED50 with Mus musculus [1] was over 25 mg/kg; in the series with Mus musculus [2] (setting [5]), 18 mg/kg; in the series on Mus musculus [4] (setting [5]), over 25 mg/kg. The compound also registered an LD50 at 1 h in series [3] of 200 mg/kg.
For the compound `CN(C(N)=O)C1CN(C2c3ccccc3CCc3ccccc32)C1`, the values for the ED50 in the series on Mus musculus [1], with Mus musculus [2] (setting [5]) and in the series on Mus musculus [4] (setting [5]) were over 12.5 mg/kg, over 12.5 mg/kg and 12.5 mg/kg, respectively. In addition, the LD50 at 1 h in series [3] turned out to be 400 mg/kg.
In the case of `CC(Cc1ccccc1)NC1CN(C2c3ccccc3CCc3ccccc32)C1` (centres undefined), the figures for the ED50 in the series on Mus musculus [1], in the series on Mus musculus [2] (setting [5]) and with Mus musculus [4] (setting [5]) were over 25 mg/kg, over 50 mg/kg and over 25 mg/kg, respectively. For the same compound, in series [3], the LD50 at 1 h was over 800 mg/kg.
As to `CNC1CN(C2c3ccccc3CSc3ccc(OC)cc32)C1` (centres undefined), the ED50 with Mus musculus [1] was 21.8 mg/kg; in the series with Mus musculus [2] (setting [5]), over 50 mg/kg; in the series on Mus musculus [4] (setting [5]), over 25 mg/kg. This compound also returned an LD50 at 1 h in series [3] of 400 mg/kg.
Regarding `CC(C)(C)NC1CN(C2c3ccccc3CCc3ccccc32)C1`, the ED50 with Mus musculus [1] was over 25 mg/kg; in the series on Mus musculus [2] (setting [5]), 28.7 mg/kg; with Mus musculus [4] (setting [5]), over 25 mg/kg. In series [3], this compound registered an LD50 at 1 h of 400 mg/kg.
For `CNC1CN(C2c3ccccc3COc3ccccc32)C1.O=C(O)/C=C/C(=O)O` (single isomer, unassigned; (+)), the values for the ED50 in the series with Mus musculus [1], with Mus musculus [2] and with Mus musculus [4] were 1 mg/kg, 14 mg/kg and 4.9 mg/kg, respectively. Besides, in series [3], the LD50 at 1 h is 200 mg/kg.
On to `CNC1CN(C2CCCCc3ccccc32)C1` (centres undefined), for which the ED50 in the series with Mus musculus [1] is over 25 mg/kg; with Mus musculus [2] (setting [5]), 48 mg/kg; with Mus musculus [4] (setting [5]), over 25 mg/kg. In series [3], this compound registered an LD50 at 1 h of 400 mg/kg.
Regarding `C#CCN(CC#C)C1CN(C2c3ccccc3CCc3ccccc32)C1`, the ED50 was over 25 mg/kg in the series on Mus musculus [1], 38 mg/kg in the series with Mus musculus [2] (setting [5]) and 21 mg/kg in the series on Mus musculus [4] (setting [5]). Besides, in series [3], the LD50 at 1 h is over 800 mg/kg.
As to `CN(C)C1CN(C2c3ccccc3COc3ccccc32)C1` (centres undefined), the ED50 in the series on Mus musculus [1] amounted to 5.6 mg/kg; in the series on Mus musculus [2] (setting [5]), 28.5 mg/kg; in the series on Mus musculus [4] (setting [5]), 23 mg/kg. In series [3], this compound returned an LD50 at 1 h of 100 mg/kg.
The corresponding values for `OCCN1CCN(C2CN(C3c4ccccc4CCc4ccccc43)C2)CC1` are over 25 mg/kg, 31 mg/kg, over 25 mg/kg and 400 mg/kg.
